We go through two compounds from ChEMBL document CHEMBL1137010, “Improved peptide prodrugs of 5-ALA for PDT: rationalization of cellular accumulation and protoporphyrin IX production by direct determination of cellular prodrug uptake and prodrug metabolization” (J Med Chem, 2009).

Data set [1] can be described thus: Chromatographic hydrophobicity index in acetonitrile solution under isocratic conditions at pH 6.8. It counts as physicochemical. The method, boiled down: (§1)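 RP-HPLC on a C18 column at 35 °C, 0.7 mL/min. Mobile phase was CH3CN or CH3OH with 50 mM aq ammonium formate (pH 6.8). […], with t0 from uracil and tR measured in duplicate. Six isocratic compositions were chosen so that −1.5 < log k < 0.6, and the index was derived from the linear log k versus organic-fraction relation.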

The nature of data set [2]: Chromatographic hydrophobicity index in methanol solution under isocratic conditions at pH 6.8. It counts as physicochemical. A digest of the protocol:
as §1

For data set [3], the system named is PAM212. Kind of data set: Drug uptake in mouse PAM212 cells assessed as enhanced PpIX fluorescence at 0.1 mM after 4 hrs. The class given is ADME, cell-based. Particulars: pam212, 4 h, 100 µM. The method, boiled down: (§2)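 PAM212 cells were seeded 5 × 10^4/well, grown 48 h, PBS-washed and incubated with drug at 0.01 or 0.1 mM in serum-free medium for 4 or 6 h. Untreated wells gave background and ALA wells served as reference. Well fluorescence: excitation 410 nm, emission 635 nm, scans 600–750 nm. Mean intensity (arbitrary units) after control subtraction, calibrated against rhodamine B.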

The subject of data set [4] is PAM212. As to the kind of experiment: Drug uptake in mouse PAM212 cells assessed as enhanced PpIX fluorescence at 0.1 mM after 6 hrs. The class given is ADME, cell-based. Particulars: pam212, 6 h, 100 µM. The method, boiled down:
as §2

Data set [5] deals with PAM212. As to the kind of experiment: Drug uptake in mouse PAM212 cells assessed as enhanced PpIX fluorescence at 0.01 mM after 4 hrs. The class given is ADME, cell-based. Particulars: pam212, 4 h, 10 µM. A digest of the protocol: as §2
Data set [6] deals with PAM212. Kind of data set: Drug uptake in mouse PAM212 cells assessed as enhanced PpIX fluorescence at 0.01 mM after 6 hrs. Particulars: pam212, 6 h, 10 µM. It counts as ADME, cell-based. The method, boiled down: as §2
Data set [7] has as its system PAM212. As to the kind of experiment: Drug uptake in mouse PAM212 cells assessed as intracellular 5-aminolaevulinic acid level per mg of protein at 0.1 mM after 4 hrs. The class given is ADME, cell-based. Particulars: pam212, 4 h, 100 µM.
Data set [8] has as its system PAM212. As to the kind of experiment: Drug uptake in mouse PAM212 cells assessed as PpIX production per mg of protein at 0.1 mM after 4 hrs. The following applies: pam212, 4 h, 100 µM. The class given is ADME, cell-based. A digest of the protocol:
(§3)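 Cells (PAM212; A549 in F12K; Caco-2 in EMEM, 37 °C, 5% CO2) were seeded in 100 mm dishes and grown 48 h at 37 °C. After PBS washing they were incubated 4 h at 37 °C with 0.1 or 1 mM drug, washed, lysed 15 min and scraped, then centrifuged at 1800 g for 10 min. Supernatant PpIX was read by fluorescence (410/635 nm) against a PpIX standard curve and normalized to protein by BCA.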

Data set [9] has as its system PAM212. As to the kind of experiment: Drug uptake in mouse PAM212 cells assessed as intracellular 5-aminolaevulinic acid level per mg of protein at 1 mM after 4 hrs. It counts as ADME, cell-based. Particulars: pam212, 4 h, 1000 µM.
Data set [10] concerns PAM212. Kind of data set: Drug uptake in mouse PAM212 cells assessed as PpIX production per mg of protein at 1 mM after 4 hrs. The class given is ADME, cell-based. The following applies: pam212, 4 h, 1000 µM. The method, boiled down:
as §3

In data set [11] the test system is A549. As to the kind of experiment: Drug uptake in human A549 cells assessed as intracellular 5-aminolaevulinic acid level per mg of protein at 0.1 mM after 4 hrs. It counts as ADME, cell-based. The following applies: a549, 4 h, 100 µM.
Data set [12] has as its system A549. Kind of data set: Drug uptake in human A549 cells assessed as PpIX production per mg of protein at 0.1 mM after 4 hrs. Particulars: a549, 4 h, 100 µM. The class given is ADME, cell-based. A digest of the protocol: as §3
For data set [13], the system named is Caco-2. As to the kind of experiment: Drug uptake in human Caco-2 cells assessed as intracellular 5-aminolaevulinic acid level per mg of protein at 1 mM after 4 hrs. It counts as ADME, cell-based. Particulars: caco-2, 4 h, 1000 µM.
Data set [14] concerns Caco-2. Kind of data set: Drug uptake in human Caco-2 cells assessed as PpIX production per mg of protein at 1 mM after 4 hrs. It counts as ADME, cell-based. The following applies: caco-2, 4 h, 1000 µM. The method, boiled down:
as §3

Data set [15] deals with PAM212. As to the kind of experiment: Phototoxicity against mouse PAM212 cells assessed as cell viability at 0.1 mM after 4 hrs irradiated with 2.5 J/cm2 blue light by MTT assay relative to control. It counts as functional. Particulars: PAM212, light or radiation study, read-out: Activity. A digest of the protocol: (§4)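 PAM212 cells were seeded about 5 × 10^4/well, grown 48 h, PBS-washed and incubated 4 h with drug at 0.01, 0.1 or 1 mM. Blue light (peak 420 nm) was delivered at 2.5 J/cm², although the methods section states 1.25 J/cm². Medium was then replaced and cells kept 24 h. MTT 1 mg/mL for 3 h, DMSO, A570; survival as % of non-irradiated drug-treated controls.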

In data set [16] the test system is PAM212. As to the kind of experiment: Phototoxicity against mouse PAM212 cells assessed as cell viability at 0.01 mM after 4 hrs irradiated with 2.5 J/cm2 blue light by MTT assay relative to control. It counts as functional, cell-based. The method, boiled down: as §4
Data set [17] has as its system PAM212. As to the kind of experiment: Cytotoxicity against mouse PAM212 cells after 24 hrs in absence of 2.5 J/cm2 blue light by MTT assay. The class given is functional, cell-based. The method, boiled down:
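Dark toxicity. PAM212 keratinocytes (RPMI-1640, 10% FCS) were seeded about 5 × 10^4 cells/well and grown 48 h, PBS-washed, then given drug for 4 h without irradiation. Medium was replaced and cells were kept a further 24 h. MTT 1 mg/mL for 3 h, formazan dissolved in DMSO, absorbance at 570 nm.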
In general terms: Tetrazolium assays rely on reduction of a dye to a coloured formazan, in cell work by metabolically active cells.

Calls of active or inactive are those of the source. The rule behind the calls is not given here.

Take `COC(=O)CCC(=O)CNC(=O)[C@H](Cc1ccccc1)NC(C)=O`: the figures for the CHI in data set [1] and in [2] were 34.71 and 52.96, respectively. For the same compound, the Drug uptake result in the data set on PAM212 [3] is “Active”; with PAM212 [4], “Active”; in the data set with PAM212 [5], “Active”; in the data set on PAM212 [6], “Active”; in the data set with PAM212 [7] it was 2.9 µg/mg; in the data set with PAM212 [8] it was 313 ng/mg. Moreover, the Drug uptake with PAM212 [9] is 13.7 µg/mg; in the data set with PAM212 [10], 295 ng/mg; in the data set with A549 [11], 0.38 µg/mg; with A549 [12], 4.42 ng/mg; in the data set on Caco-2 [13] it was 11.9 µg/mg; in the data set on Caco-2 [14] it was 594 ng/mg. For the same compound, in the data set on PAM212 [15], the viability at 100 µM was 3%. In addition, the result in the data set with PAM212 [16] was Active. Further, in the data set on PAM212 [17], the result was inactive.

On to `COC(=O)CCC(=O)CNC(=O)[C@H](CCSC)NC(C)=O`, for which the CHI in data set [1] amounted to 28.89; in data set [2], 41.4. The Drug uptake result in the data set with PAM212 [3] was “Active”; in the data set with PAM212 [4], “Active”; in the data set with PAM212 [5], “Active”; with PAM212 [6], “Active”; in the data set with PAM212 [7], 3.28 µg/mg; in the data set on PAM212 [8] it was 315 ng/mg. The Drug uptake is 13.2 µg/mg with PAM212 [9] and 295 ng/mg in the data set on PAM212 [10]. Also, the viability at 100 µM with PAM212 [15] worked out at 3%. Further, the outcome in the data set with PAM212 [16] was Active. Moreover, in the data set with PAM212 [17], the result was inactive.
